Six compounds from ChEMBL document CHEMBL2385005, “Binding mechanism of the farnesoid X receptor marine antagonist suvanine reveals a strategy to forestall drug modulation on nuclear receptors. Design, synthesis, and biological evaluation of novel ligands” (J Med Chem, 2013) can be followed below.

Series [1] addresses T1, Oxysterols receptor LXR-alpha (Homo sapiens) (UniProt Q13133).
T1 sequence (whole entry): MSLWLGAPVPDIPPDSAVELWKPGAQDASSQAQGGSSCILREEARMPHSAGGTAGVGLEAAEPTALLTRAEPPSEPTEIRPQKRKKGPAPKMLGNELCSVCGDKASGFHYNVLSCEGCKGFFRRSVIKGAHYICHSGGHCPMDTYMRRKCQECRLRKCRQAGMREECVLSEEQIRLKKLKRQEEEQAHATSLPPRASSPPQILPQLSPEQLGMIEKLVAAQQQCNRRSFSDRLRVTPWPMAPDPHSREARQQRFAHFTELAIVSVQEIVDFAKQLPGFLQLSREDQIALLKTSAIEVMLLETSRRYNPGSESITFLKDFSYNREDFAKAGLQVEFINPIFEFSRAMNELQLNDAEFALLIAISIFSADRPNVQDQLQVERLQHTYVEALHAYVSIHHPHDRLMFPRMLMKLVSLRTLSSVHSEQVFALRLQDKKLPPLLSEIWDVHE
Description: Agonist activity at LXRalpha LBD (unknown origin) transfected in human HepG2 cells co-expressing GAL4-DBD at 10 uM after 18 hrs by luciferase reporter gene assay. In kind it is cell-based. In a few lines:
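HepG2 cells were transiently transfected with 500 ng p(UAS)5XTKLuc, 200 ng pCMV-β-galactosidase and a GAL4-DBD–LXRα LBD vector. At 48 h post-transfection they were stimulated 18 h with compound at 10 μM or the reference agonist. Luciferase was read. Data are mean ± SE of three experiments.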
(In general: In a reporter assay the amount or activity of a reporter protein is the signal.)

Series [2] concerns the target T2, Bile acid receptor (Homo sapiens) (UniProt Q96RI1).
T2 sequence (whole entry): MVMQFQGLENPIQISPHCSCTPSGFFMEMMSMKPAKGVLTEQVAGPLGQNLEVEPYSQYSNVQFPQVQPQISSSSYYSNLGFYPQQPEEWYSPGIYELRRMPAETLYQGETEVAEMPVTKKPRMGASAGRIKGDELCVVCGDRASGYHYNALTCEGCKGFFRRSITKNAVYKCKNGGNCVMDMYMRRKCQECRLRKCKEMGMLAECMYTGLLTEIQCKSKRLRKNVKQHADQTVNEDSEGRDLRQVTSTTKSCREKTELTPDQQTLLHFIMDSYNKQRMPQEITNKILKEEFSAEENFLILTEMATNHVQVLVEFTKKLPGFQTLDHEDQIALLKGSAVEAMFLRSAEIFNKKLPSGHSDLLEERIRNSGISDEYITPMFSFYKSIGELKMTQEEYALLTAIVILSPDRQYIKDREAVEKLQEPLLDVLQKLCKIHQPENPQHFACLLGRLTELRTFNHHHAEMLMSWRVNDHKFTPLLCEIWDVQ
Description: Antagonist activity at FXR (unknown origin) expressed in human HepG2 cells co-expressing RXR assessed as inhibition of CyP7alpha1 gene expression at 50 uM after 18 hrs by RT-PCR analysis. In kind it is cell-based. In a few lines:
(§1)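 HepG2 cells (1 × 10^6) were starved 24 h at 37 °C in E-MEM with 1% FBS. They were then primed 18 h with compound alone at 10 μM, or with 10 μM CDCA plus compound at 50 μM. Total RNA was extracted with TRIzol, DNase-treated and random-primed reverse-transcribed. 25 ng template was amplified by SYBR Green qPCR (0.2 μM primers, 40 cycles) in triplicate.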

Series [3] deals with T2, Bile acid receptor (Homo sapiens). Nature of the series: Antagonist activity at FXR (unknown origin) expressed in human HepG2 cells co-expressing RXR assessed as inhibition of CDCA-induced OSTalpha gene expression at 50 uM after 18 hrs by RT-PCR analysis. In kind it is cell-based. In a few lines:
as §1

For series [4] the target is unchanged. Nature of the series: Antagonist activity at FXR (unknown origin) expressed in human HepG2 cells co-expressing RXR assessed as inhibition of CDCA-induced SHP gene expression at 50 uM after 18 hrs by RT-PCR analysis. In kind it is cell-based. In a few lines:
as §1

Series [5] shares this target. Description: Antagonist activity at FXR (unknown origin) expressed in human HepG2 cells assessed as inhibition of 6-ECDCA-induced FXR/Src-1-mediated transcription activation complex formation at 15 uM after 18 hrs by chromatin immunoprecipitation assay. In kind it is cell-based. The gist of the method:
(§2)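 HepG2 cells (10 × 10^6) were serum-starved 24 h, then treated 18 h with 6-ECDCA 5 μM alone or with compound 15 μM. Cells were crosslinked with 1% formaldehyde for 10 min and quenched with 125 mM glycine. Sonicated chromatin was immunoprecipitated overnight at 4 °C with anti-FXR, anti-Src1, anti-NCoR or IgG. OSTα promoter DNA was measured by qPCR as 2^−ΔΔCt versus input and unstimulated IgG.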

Series [6] shares this target. Nature of the series: Antagonist activity at FXR (unknown origin) expressed in human HepG2 cells assessed as inhibition of 6-ECDCA-induced NCoR binding to chromatin at 15 uM after 18 hrs by chromatin immunoprecipitation assay. In kind it is cell-based. In a few lines:
as §2

For series [7] the target is unchanged. Description: (§3) Antagonist activity at FXR (unknown origin) expressed in human HepG2 cells co-expressing RXR assessed as inhibition of CDCA-induced transactivation after 18 hrs by luciferase reporter gene assay. In kind it is cell-based. The gist of the method:
(§4)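 HepG2 cells (in MEM, 10% FBS, 37 °C) were plated at 1 × 10^5 cells/well. They were transfected with 150 ng pSG5-FXR, 150 ng pSG5-RXR, 200 ng pCMV-βgal and 500 ng p(hsp27)-TK-LUC (IR1 element). At 24 h they were stimulated 18 h with compound alone (10 μM, or 1–50 μM series) or with compound (50 μM, or 1–50 μM series) plus 10 μM CDCA. Luciferase was normalized to β-galactosidase activity.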

For series [8], the target named is T3, Bile acid receptor (Homo sapiens, UniProt Q96RI1).
T3 sequence (Q96RI1 whole entry): T2 sequence (whole entry)
Described as §3. In kind it is cell-based. The gist of the method: as §4

Series [9] deals with T2, Bile acid receptor (Homo sapiens). Description: Transactivation of FXR (unknown origin) expressed in human HepG2 cells co-expressing RXR assessed as beta-galactosidase activity at 10 uM after 18 hrs by luciferase reporter gene assay. In kind it is cell-based. In a few lines:
as §4

Series [10] shares this target. Description: Antagonist activity at FXR (unknown origin) expressed in human HepG2 cells co-expressing RXR assessed as inhibition of CDCA-induced transactivation at 50 uM after 18 hrs by luciferase reporter gene assay. In kind it is cell-based. The gist of the method: as §4
The target in series [11] is Peroxisome proliferator-activated receptor gamma (Homo sapiens) (UniProt P37231). Description: Agonist activity at PPARgamma LBD (unknown origin) transfected in human HepG2 cells co-expressing GAL4-DBD at 10 uM after 18 hrs by luciferase reporter gene assay.
Series [12] deals with T4, Nuclear receptor subfamily 1 group I member 2 (Homo sapiens, UniProt O75469).
T4 sequence (O75469 whole entry): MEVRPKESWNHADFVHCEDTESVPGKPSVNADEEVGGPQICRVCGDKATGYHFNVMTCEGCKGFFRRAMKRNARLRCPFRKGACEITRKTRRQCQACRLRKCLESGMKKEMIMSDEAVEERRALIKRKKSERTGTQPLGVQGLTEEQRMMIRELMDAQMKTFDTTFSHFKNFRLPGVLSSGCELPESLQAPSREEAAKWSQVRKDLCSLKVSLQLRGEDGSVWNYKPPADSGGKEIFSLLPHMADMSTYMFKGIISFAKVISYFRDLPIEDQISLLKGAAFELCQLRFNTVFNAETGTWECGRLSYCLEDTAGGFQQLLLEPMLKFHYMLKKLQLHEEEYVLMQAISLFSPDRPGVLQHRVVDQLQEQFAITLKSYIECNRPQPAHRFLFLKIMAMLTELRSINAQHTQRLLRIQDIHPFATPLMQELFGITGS
Nature of the series: Agonist activity at PXR (unknown origin) transfected in human HepG2 cells co-expressing RXR assessed as CYP3A4 expression at 10 uM after 18 hrs by luciferase reporter gene assay. The following applies: hepg2, 18 h.

The target of series [13] is T2, Bile acid receptor (Homo sapiens). Description: Transactivation of FXR (unknown origin) expressed in human HepG2 cells co-expressing RXR assessed as beta-galactosidase activity at 50 uM after 18 hrs by luciferase reporter gene assay. In kind it is cell-based. In a few lines:
as §4

For series [14] the target is unchanged. Description: Agonist activity FXR (unknown origin) expressed in human HepG2 cells co-expressing RXR assessed as effect on CyP7alpha1 mRNA level […] after 18 hrs by RT-PCR analysis. In kind it is cell-based. The gist of the method:
as §1

Series [15] has the same target. Description: Agonist activity FXR (unknown origin) expressed in human HepG2 cells co-expressing RXR assessed as effect on SHP mRNA level at […] after 18 hrs by RT-PCR analysis. In kind it is cell-based. In a few lines:
as §1

Series [16] shares this target. Description: Agonist activity FXR (unknown origin) expressed in human HepG2 cells co-expressing RXR assessed as effect on OSTalpha mRNA level […] after 18 hrs by RT-PCR analysis. In kind it is cell-based. In a few lines:
as §1

Series [17] has as its target T3, Bile acid receptor. Description: Transactivation of FXR (unknown origin) expressed in human HepG2 cells co-expressing RXR assessed as beta-galactosidase activity after 18 hrs by luciferase reporter gene assay. In kind it is cell-based. In a few lines:
as §4

For series [18], the target named is T2, Bile acid receptor (Homo sapiens). Nature of the series: Transactivation of FXR (unknown origin) expressed in human HepG2 cells co-expressing RXR assessed as beta-galactosidase activity at 50 uM after 18 hrs by luciferase reporter gene assay relative to CDCA. In kind it is cell-based. The gist of the method:
as §4

The source made the active and inactive calls. The rule behind the calls is not given here.

Regarding `CC1(C)CCC[C@]2(C)[C@H]3CC/C(=C\OS(=O)(=O)[O-])[C@H](CCc4ccoc4)[C@@]3(C)CC[C@@H]12.[Na+]` [SUVANINE'S SODIUM SALT], the result in [1], in [9] and in [11] was inactive. Besides, the result in series [2] was Active. The inhibition entry in series [3], in series [4], in series [5] and in series [10] was “Active” in each case. Also, the inhibition entry in series [6] was “inactive”. Further, the inhibition entry in series [7] is “Dose-dependent effect”. For the same compound, in [8], the EC50 was 24 µM. For the same compound, the outcome in series [12] was Active.

For `CC1(C)CCC[C@]2(C)[C@H]3CC[C@H](/C=C/C(=O)O)[C@H](CCc4ccoc4)[C@@]3(C)CC[C@@H]12`, in [13], the result was Active.

Turning to `COC(=O)CC[C@H]1C(=O)CC[C@H]2[C@]1(C)CC[C@H]1C(C)(C)CCC[C@]21C`, the inhibition entry in series [3] and in [4] was “Active” in each case.

With `CC1(C)CCC[C@]2(C)[C@H]3CC[C@@H](CCCO)[C@H](CCc4ccoc4)[C@@]3(C)CC[C@@H]12`, the outcome in series [1] and in [11] was inactive. In addition, the outcome in series [14], in series [15], in series [16] and in series [13] was Active. The EC50 in series [17] was determined as 30 µM. Further, in series [18], the Efficacy is 21.5%. The outcome in series [12] was Active.

Turning to `CC1(C)CCC[C@]2(C)[C@H]3CC[C@H](O)[C@H](CCc4ccoc4)[C@@]3(C)CC[C@@H]12`, the result in [1] and in series [11] was inactive. For the same compound, the inhibition entry in series [3] and in series [4] was “Active” each time. For the same compound, the EC50 in [8] was 25 µM. In addition, the result in [12] was Active.

Regarding `CC1(C)CCC[C@]2(C)C3CC[C@@]4(C=O)[C@@H]5OC(=O)C=C5CC[C@@H]4[C@@]3(C)CC[C@@H]12` (single isomer, unassigned), the inhibition entry in series [3], in series [4] and in series [10] was “Active” throughout.

Usually EC50 stands for the concentration that produces a half-maximal response.
